ChEMBL document CHEMBL1132206, “Design, synthesis, and in vitro activity of catamphiphilic reverters of multidrug resistance: discovery of a selective, highly efficacious chemosensitizer with potency in the nanomolar range” (J Med Chem, 1999)
The source made the active and inactive calls. No cut-off for these calls is given here.

Legend:
Cavia porcellus [1] = species on record: Cavia porcellus; test: Decrease in atrial rate of the right atrium of guinea pig expressed as the negative chronotropy.; parameters: concentration or dose not given beside the values
Cavia porcellus [2] = species on record: Cavia porcellus; test: Percent inhibition of calcium-induced contraction on K+ depolarized guinea pig aortic strip.; format: functional, Aorta; parameters: concentration or dose not given beside the values
Cavia porcellus [3] = species on record: Cavia porcellus; test: Decrease in developed tension of the left atrium of guinea pig expressed as the negative inotropy.; format: functional, Cardiac atrium; parameters: concentration or dose not given beside the values
How it was run: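 Isolated guinea pig left atrium, electrically driven at 1 Hz. Read-out is the fall in developed tension at 5 × 10^-5 M, given as percent change from control (n = 5-6).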

Cavia porcellus [4] = species on record: Cavia porcellus; test: Potency expressed as EC30 for the negative chronotropic activity; 'i' means Inactive; format: functional
Cavia porcellus [5] = species on record: Cavia porcellus; test: Potency expressed as IC50 for the vasorelaxant activity; 'i' means inactive.; format: functional
K562 [6] = test: percentage of the dead cells of K-562 cells was determined for the concentration of 1 uM of the compound.; format: ADME, cell-based; settings: human, k562, 1 µM
How it was run: (§1)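 Doxorubicin-resistant K 562 cells were exposed to compound at 1 µM, and viability was scored by trypan blue exclusion. Dead cells above 20% counted as toxic.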

Cavia porcellus [7] = species on record: Cavia porcellus; test: Potency expressed as EC50 for the negative inotropic activity.; format: functional
Cavia porcellus [8] = species on record: Cavia porcellus; test: Potency expressed as EC30 for the negative chronotropic activity.; format: functional
K562 [9] = test: Potency that causes a half maximal increase in nuclear concentration of pirarubicin.; format: functional, Homo sapiens
K562 [10] = test: The efficacy in reverting MDR was evaluated on erythroleukemia K-562 cell line.; format: functional, Homo sapiens
How it was run: (§2)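 Doxorubicin-resistant and sensitive K 562 cells in exponential growth were used in pH 7.25 HEPES buffer at 37 °C in quartz cuvettes. Pirarubicin uptake was followed as the fall in fluorescence at 590 nm (ex 480 nm). Steady-state nuclear pirarubicin was measured across a range of inhibitor concentrations. α = (CnRi − CnRo)/(CnS − CnRo); αmax is the maximal α, and [i]0.5 is the concentration giving α = 0.5 (mean ± SEM).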

K562 [11] = test: The efficacy in reverting MDR was evaluated on human erythroleukemia K-562 cell line; format: functional
How it was run: as §2

K562 [12] = test: Percentage of the dead cells of K-562 cells was determined for the compound; format: ADME, cell-based; settings: human
How it was run: as §1

| IC50 (Cavia porcellus [5]) | Dead cells (K562 [6]) | EC50 (Cavia porcellus [7]) | Dead cells (K562 [12]) | Compound | Activity (Cavia porcellus [1]) | Activity (Cavia porcellus [2]) | Activity (Cavia porcellus [3]) | EC30 (Cavia porcellus [4]) | EC30 (Cavia porcellus [8]) | Potency (K562 [9]) | Alpha max (K562 [10]) | Alpha max (K562 [11]) |
| --- | --- | --- | --- | --- | --- | --- | --- | --- | --- | --- | --- | --- |
| Inactive | 100% | 2110 nM |  | Cl.N#CC(CCCNCc1cc2ccccc2c2ccccc12)(c1ccccc1)c1ccccc1 | 38% | 3% | 61% | inactive |  |  |  |  |
| Inactive | 40% | 2150 nM |  | Cl.N#CC(CCCNCC(c1ccccc1)c1ccccc1)(c1ccccc1)c1ccccc1 | 82% | 19% | 75% |  | 1160 nM |  |  |  |
| Inactive | 15% | 1040 nM |  | COc1ccc(C(C#N)(CC#CCNCc2c3ccccc3cc3ccccc23)C(C)C)cc1OC.Cl (centres undefined) | 34% | 12% | 74% | inactive |  | 2000 nM | 0.7 |  |
| Inactive | 30% | 630 nM |  | COc1ccc(C(C#N)(CC#CCN(C)Cc2c3ccccc3cc3ccccc23)C(C)C)cc1OC.Cl (centres undefined) | 39% | 46% | 65% | inactive |  |  |  |  |
| Inactive |  | 1810 nM | 0% | Cl.N#CC(CCCNC1c2ccccc2-c2ccccc21)(c1ccccc1)c1ccccc1 | 57% | 37% | 67% |  | 310 nM | 300 nM |  | 0.8 |
| Inactive |  | 1170 nM | 1% | COc1ccc(C(C#N)(CCCN(C)CC23CC4CC(CC(C4)C2)C3)C(C)C)cc1OC.Cl (centres undefined) | 72% | 39% | 68% |  | 700 nM | 1400 nM |  | 0.65 |
| Inactive | 0% | 1890 nM |  | C=CCNc1nc(NCC=C)nc(N2CCC(NCC#CCC(C#N)(c3ccc(OC)c(OC)c3)C(C)C)CC2)n1.Cl (centres undefined) | 81% | 16% | 67% |  | 800 nM | 200 nM | 0.9 |  |
| Inactive |  | 350 nM | 0% | COc1ccc(C(C#N)(CC#CCN(C)C2c3ccccc3-c3ccccc32)C(C)C)cc1OC.Cl (centres undefined) | 24% | 6% | 71% | inactive |  | 500 nM |  | 0.9 |
| Inactive | 3% | 1110 nM |  | COc1ccc(C(C#N)(CCCNCc2c3ccccc3cc3ccccc23)C(C)C)cc1OC.Cl (centres undefined) | 65% | 29% | 55% |  | 860 nM | 50 nM | 0.7 |  |
| Inactive |  | 1540 nM | 6% | COc1ccc(C(C#N)(CC#CCNC(c2ccccc2)c2ccccc2)C(C)C)cc1OC.Cl (centres undefined) | 24% | 23% | 69% | inactive |  | 500 nM |  | 0.6 |
| Inactive |  | 1110 nM | 30% | COc1ccc(C(C#N)(CC#CCN(C)CC2c3ccccc3-c3ccccc32)C(C)C)cc1OC.Cl (centres undefined) | 25% | 12% | 78% | inactive |  |  |  |  |
| Inactive |  | 1100 nM | 10% | COc1ccc(C(C#N)(CC#CCNC2c3ccccc3-c3ccccc32)C(C)C)cc1OC.Cl (centres undefined) | 84% | 42% | 77% |  | 8250 nM | 1500 nM |  | 0.7 |
| Inactive |  | 680 nM | 10% | COc1ccc(C(C#N)(CCCNC2c3ccccc3CCc3ccccc32)C(C)C)cc1OC.Cl (centres undefined) | 86% | 24% | 70% |  | 210 nM | 300 nM |  | 0.8 |
| Inactive |  | 640 nM | 3% | Cl.N#CC(CCCNC1c2ccccc2CCc2ccccc21)(c1ccccc1)c1ccccc1 | 5% | 5% | 80% | inactive |  | 500 nM |  | 0.5 |
| Inactive | 100% | 1130 nM |  | COc1ccc(C(C#N)(CCCNCc2cc3ccccc3c3ccccc23)C(C)C)cc1OC.Cl (centres undefined) | 43% | 19% | 65% | inactive |  |  |  |  |
| Inactive |  | 470 nM | 100% | COc1ccc(C(C#N)(CCCNCC2c3ccccc3-c3ccccc32)C(C)C)cc1OC.Cl (centres undefined) | 68% | 26% | 71% |  | 2240 nM |  |  |  |
| Inactive |  | 830 nM | 5% | COc1ccc(C(C#N)(CCCNCC(c2ccccc2)c2ccccc2)C(C)C)cc1OC.Cl (centres undefined) | 74% | 37% | 89% |  | 540 nM | 250 nM |  | 0.7 |
|  | 0% | 610 nM |  | COc1ccc(CCN(C)CCCC(C#N)(c2ccc(OC)c(OC)c2)C(C)C)cc1OC (centres undefined) [VERAPAMIL] | 94% | 95% | 84% |  | 70 nM |  | 0.7 |  |
| Inactive |  | 1010 nM | 3% | COc1ccc(C(C#N)(CCCN(C)CC2c3ccccc3-c3ccccc32)C(C)C)cc1OC.Cl (centres undefined) | 31% | 11% | 75% | inactive |  | 2200 nM |  | 0.5 |
| Inactive |  | 660 nM | 5% | COc1ccc(C(C#N)(CCCNC(c2ccccc2)c2ccccc2)C(C)C)cc1OC.Cl (centres undefined) | 81% | 32% | 73% |  | 690 nM | 250 nM |  | 0.7 |
| Inactive |  | 2910 nM | 0% | COc1ccc(C(C#N)(CC#CCN(C)C23CC4CC(CC(C4)C2)C3)C(C)C)cc1OC.Cl (centres undefined) | 89% | 33% | 66% |  | 370 nM | 800 nM |  | 0.8 |
| Inactive |  | 900 nM | 3% | CN(CCCC(C#N)(c1ccccc1)c1ccccc1)C1c2ccccc2-c2ccccc21.Cl | 9% | 5% | 55% | inactive |  | 3000 nM |  | 0.9 |
